pIC50: −log10 of the molar value. ≈ marks a conversion by molar mass, not a printed value.
Columns and labels:
Staphylococcus aureus [1] = assay: Antibacterial activity against Staphylococcus aureus ATCC 29213 by broth microdilution method; type: functional
Staphylococcus aureus [2] = assay: Antibacterial activity against methicillin-resistant Staphylococcus aureus clinical isolate shhs-A1 by broth microdilution method; type: functional
How it was run: (§1)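 Broth microdilution; MIC read as the lowest concentration giving complete growth inhibition in microdilution wells by unaided eye. Clinical isolates from Shanghai Huashan Hospital. Ampicillin and kanamycin as antibacterial controls. Results in μg/mL.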

[3] = Antibacterial activity against Aeromonas hydrophila ATCC 7966 by broth microdilution method; type: functional, Aeromonas hydrophila subsp. hydrophila ATCC 7966
Micrococcus luteus = assay: Antibacterial activity against Micrococcus luteus by broth microdilution method; type: functional
[4] = system: Staphylococcus epidermidis; assay: Antibacterial activity against methicillin-resistant Staphylococcus epidermidis clinical isolate shhs-E1 by broth microdilution method; type: functional; how it was run: as §1
Acinetobacter baumannii = assay: Antibacterial activity against Acinetobacter baumannii ATCC 19606 by broth microdilution method; type: functional
NCI-H460 = assay: Cytotoxicity against human NCI-H460 cells after 72 hrs by SRB assay; type: functional, cell-based; settings: NCI-H460, 72 h
How it was run: (§2)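 Human tumour lines are tested by sulforhodamine B (SRB) staining. Cisplatin (DDP) is the positive control. IC50 is reported in μM as mean ± deviation.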

Escherichia coli = assay: Antibacterial activity against Escherichia coli ATCC 25922 by broth microdilution method; type: functional
SF-268 = assay: Cytotoxicity against human SF268 cells after 72 hrs by SRB assay; type: functional, cell-based; settings: SF-268, 72 h; how it was run: as §2
MCF7 = assay: Cytotoxicity against human MCF7 cells after 72 hrs by SRB assay; type: functional, cell-based; settings: MCF7, 72 h; how it was run: as §2
HepG2 = assay: Cytotoxicity against human HepG2 cells after 72 hrs by SRB assay; type: functional, cell-based; settings: HepG2, 72 h; how it was run: as §2

| SMILES | MIC (Staphylococcus aureus [1]) | MIC (Staphylococcus aureus [2]) | MIC [3] | MIC (Micrococcus luteus) | MIC [4] | MIC (Acinetobacter baumannii) | pIC50 (NCI-H460) | MIC (Escherichia coli) | pIC50 (SF-268) | pIC50 (MCF7) | pIC50 (HepG2) |
| --- | --- | --- | --- | --- | --- | --- | --- | --- | --- | --- | --- |
| CC1(C)S[C@@H]2[C@H](NC(=O)[C@H](N)c3ccccc3)C(=O)N2[C@H]1C(=O)O [AMPICILLIN] | 0.5 µg/mL (≈ 1.43 µM) | > 128 µg/mL | 128 µg/mL (≈ 366 µM) | 2 µg/mL (≈ 5.72 µM) | 2 µg/mL (≈ 5.72 µM) | > 128 µg/mL |  |  |  |  |  |
| C=C1CCCC(C)(C)C1CC[C@]1(C)c2c(O)cc3c(c2O[C@@H]1C)C(=O)C=C(OC)C3=O (some centres undefined) | 64 µg/mL (≈ 151 µM) | > 128 µg/mL | 128 µg/mL (≈ 302 µM) | > 128 µg/mL | 32 µg/mL (≈ 75.4 µM) | > 128 µg/mL | 4.73 | 128 µg/mL (≈ 302 µM) | 4.55 | 4.73 | 4.73 |
| COc1cccc2nc3c(OC/C=C(\C)CCC=C(C)C)cccc3nc12 | 128 µg/mL (≈ 353 µM) | > 128 µg/mL | 128 µg/mL (≈ 353 µM) | > 128 µg/mL | 128 µg/mL (≈ 353 µM) | > 128 µg/mL | < 4.00 | 128 µg/mL (≈ 353 µM) | 4.52 | 4.66 | 4.28 |
| C=C1CCCC(C)(C)C1CC[C@]1(C)c2c(O)cc3c(c2O[C@@H]1CO)C(=O)C=C(OC)C3=O (some centres undefined) | 8 µg/mL (≈ 18.2 µM) | > 128 µg/mL | 128 µg/mL (≈ 291 µM) | > 128 µg/mL | 8 µg/mL (≈ 18.2 µM) | > 128 µg/mL | 5.06 | 128 µg/mL (≈ 291 µM) | 4.74 | 4.83 | 4.81 |
| C=C1CCCC(C)(C)C1CC[C@@]1(C)c2c(O)cc3c(c2O[C@@H]1C)C(=O)C=C(OC)C3=O (some centres undefined) | 8 µg/mL (≈ 18.8 µM) | > 128 µg/mL | 128 µg/mL (≈ 302 µM) | > 128 µg/mL | 64 µg/mL (≈ 151 µM) | > 128 µg/mL | 5.43 | 128 µg/mL (≈ 302 µM) | 4.57 | 4.89 | 4.76 |
| NC[C@H]1O[C@H](O[C@H]2[C@H](O)[C@@H](O[C@H]3O[C@H](CO)[C@@H](O)[C@H](N)[C@H]3O)[C@H](N)C[C@@H]2N)[C@H](O)[C@@H](O)[C@@H]1O [KANAMYCIN] | 0.5 µg/mL (≈ 1.03 µM) | 0.5 µg/mL (≈ 1.03 µM) | 0.5 µg/mL (≈ 1.03 µM) | 0.5 µg/mL (≈ 1.03 µM) | 128 µg/mL (≈ 264 µM) | 4 µg/mL (≈ 8.26 µM) |  | 0.5 µg/mL (≈ 1.03 µM) |  |  |  |
| CC(C)=CCC/C(C)=C/COc1cccc2nc3c(O)cccc3nc12 | 128 µg/mL (≈ 367 µM) | > 128 µg/mL | 64 µg/mL (≈ 184 µM) | > 128 µg/mL | 128 µg/mL (≈ 367 µM) | > 128 µg/mL | 4.16 | 128 µg/mL (≈ 367 µM) | 4.99 | 4.77 | 4.65 |
| C=C1CCCC(C)(C)C1CC[C@@]1(C)c2c(O)cc3c(c2O[C@@H]1CO)C(=O)C=C(OC)C3=O (some centres undefined) | 8 µg/mL (≈ 18.2 µM) | > 128 µg/mL | 128 µg/mL (≈ 291 µM) | > 128 µg/mL | 8 µg/mL (≈ 18.2 µM) | > 128 µg/mL | 5.36 | 128 µg/mL (≈ 291 µM) | 4.75 | 4.72 | 4.92 |

Source: ChEMBL document CHEMBL3091371, “Cytotoxic and antibacterial marfuraquinocins from the deep South China Sea-derived Streptomyces niveus SCSIO 3406” (J Nat Prod, 2013)
